Results reported in ChEMBL document CHEMBL1152792, “Synthesis and anticonvulsant activity of amino acid-derived sulfamides” (J Med Chem, 2009).
Activity calls are given as the source filed them. The rule behind the calls is not given here.

Experiments:
Mus musculus [1] = assay: Anticonvulsant activity in ip dosed albino mouse after 0.5 hrs by MES test; format: functional
Mus musculus [2] = species: Mus musculus; assay: Ratio of valproic acid ED50 to compound ED50 in albino mouse after 0.5 hrs by MES test; format: functional
Mus musculus [3] = assay: Anticonvulsant activity in ip dosed albino mouse after 0.25 hrs by MES test; format: functional
Mus musculus [4] = assay: Anticonvulsant activity in albino mouse at 30 mg/kg, ip after 0.5 hrs by MES test; format: functional, organism-based; design: dose 30 mg/kg
Outline: (§1)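 NIH Anticonvulsant Drug Development (ADD) program phase I screen in adult male albino mice (18–23 g). Compound given ip in 30% PEG 400 and 10% water at 0.01 mL/g body weight. Seizures were induced electrically (MES) or chemically (PTZ), and animals were tested 0.5 and 4 h after dosing. Result scored as protected/tested animals.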

Mus musculus [5] = assay: Anticonvulsant activity in albino mouse at 300 mg/kg, ip after 0.5 hrs by MES test; format: functional, organism-based; design: dose 300 mg/kg; outline: as §1
Mus musculus [6] = assay: Anticonvulsant activity in albino mouse at 30 mg/kg, ip after 4 hrs by MES test; format: functional, organism-based; design: dose 30 mg/kg; outline: as §1
Mus musculus [7] = assay: Anticonvulsant activity in albino mouse at 300 mg/kg, ip after 4 hrs by MES test; format: functional, organism-based; design: dose 300 mg/kg; outline: as §1
Mus musculus [8] = assay: Anticonvulsant activity in albino mouse at 100 mg/kg, ip after 0.5 hrs by PTZ test; format: functional, organism-based; design: dose 100 mg/kg; outline: as §1
Mus musculus [9] = assay: Anticonvulsant activity in albino mouse at 30 mg/kg, ip after 4 hrs by PTZ test; format: functional, organism-based; design: dose 30 mg/kg; outline: as §1
Mus musculus [10] = assay: Anticonvulsant activity in albino mouse at 100 mg/kg, ip after 4 hrs by PTZ test; format: functional, organism-based; design: dose 100 mg/kg; outline: as §1
Mus musculus [11] = assay: Anticonvulsant activity in albino mouse at 300 mg/kg, ip after 4 hrs by PTZ test; format: functional, organism-based; design: dose 300 mg/kg; outline: as §1
Mus musculus [12] = assay: Toxicity in albino mouse at 30 mg/kg, ip after 0.5 hrs by rotarod test; format: organism-based; design: dose 30 mg/kg, route intraperitoneal; conditions: in vivo
Outline: (§2)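 Neurotoxicity was screened by the standardized rotarod test in the ADD phase I protocol. Adult male albino mice (18–23 g) received compound ip in 30% PEG 400 and 10% water at 0.01 mL/g. Animals were tested 0.5 and 4 h post-dose. Result scored as toxic/tested animals.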

Mus musculus [13] = assay: Toxicity in albino mouse at 100 mg/kg, ip after 0.5 hrs by rotarod test; format: organism-based; design: dose 100 mg/kg, route intraperitoneal; conditions: in vivo; outline: as §2
Mus musculus [14] = assay: Toxicity in albino mouse at 300 mg/kg, ip after 0.5 hrs by rotarod test; format: organism-based; design: dose 300 mg/kg, route intraperitoneal; conditions: in vivo; outline: as §2
Mus musculus [15] = assay: Toxicity in albino mouse at 30 mg/kg, ip after 4 hrs by rotarod test; format: organism-based; design: dose 30 mg/kg, route intraperitoneal; conditions: in vivo; outline: as §2
Mus musculus [16] = assay: Toxicity in albino mouse at 100 mg/kg, ip after 4 hrs by rotarod test; format: organism-based; design: dose 100 mg/kg, route intraperitoneal; conditions: in vivo; outline: as §2
Mus musculus [17] = assay: Toxicity in albino mouse at 300 mg/kg, ip after 4 hrs by rotarod test; format: organism-based; design: dose 300 mg/kg, route intraperitoneal; conditions: in vivo; outline: as §2
Mus musculus [18] = assay: Anticonvulsant activity in ip dosed albino mouse after 4 hrs by MES test; format: functional
Outline: (§3)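 Phase II quantitative MES test in adult male albino mice (18–23 g). Compound given ip in 30% PEG 400 and 10% water at 0.01 mL/g. Testing was done at the previously determined time of peak effect. Six mice per dose group; ED50 (dose protecting 50% of animals, μmol/kg) calculated from the dose–response curve.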

Mus musculus [19] = species: Mus musculus; assay: Ratio of valproic acid ED50 to compound ED50 in albino mouse after 4 hrs by MES test; format: functional
Outline: (§4)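 The compound ED50 came from ip dosing in male albino mice (six per dose) at the time of peak effect. The valproate ED50 was taken from earlier literature.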

Mus musculus [20] = assay: Anticonvulsant activity in albino mouse at 100 mg/kg, ip after 0.5 hrs by MES test; format: functional, organism-based; design: dose 100 mg/kg; outline: as §1
Mus musculus [21] = assay: Anticonvulsant activity in albino mouse at 100 mg/kg, ip after 4 hrs by MES test; format: functional, organism-based; design: dose 100 mg/kg; outline: as §1
Mus musculus [22] = assay: Anticonvulsant activity in ip dosed albino mouse after 2 hrs by MES test; format: functional; outline: as §3
Mus musculus [23] = species: Mus musculus; assay: Ratio of valproic acid ED50 to compound ED50 in albino mouse after 2 hrs by MES test; format: functional; outline: as §4

SMILES | Activity (Mus musculus [6]) | Activity (Mus musculus [8]) | Activity (Mus musculus [9]) | Activity (Mus musculus [10]) | Activity (Mus musculus [12]) | Activity (Mus musculus [13]) | Activity (Mus musculus [14]) | Activity (Mus musculus [15]) | Activity (Mus musculus [16]) | Activity (Mus musculus [17]) | also measured
CCCC(CCC)C(=O)NCC(N)=O [VALROCEMIDE] |  |  |  |  |  |  |  |  |  |  | ED50 (Mus musculus [1]): 755 µmol/kg; Ratio ED50 (Mus musculus [2]): 1.3
CCCC(CCC)C(=O)O [VALPROIC ACID] |  |  |  |  |  |  |  |  |  |  | ED50 (Mus musculus [3]): 1010 µmol/kg
COC(=O)CCNS(=O)(=O)Oc1ccccc1O | inactive | inactive | inactive | inactive | Non-toxic | Non-toxic | Non-toxic | Non-toxic | Non-toxic | Non-toxic | Activity (Mus musculus [4]): inactive; Activity (Mus musculus [5]): inactive; Activity (Mus musculus [7]): inactive; Activity (Mus musculus [11]): inactive; ED50 (Mus musculus [18]): 374 µmol/kg; Ratio ED50 (Mus musculus [19]): 2.7
CCCC(CCC)CNS(=O)(=O)NCCC(=O)OC | Active | Active | inactive | inactive | Non-toxic | Non-toxic | Non-toxic | Non-toxic | Non-toxic | Non-toxic | Activity (Mus musculus [20]): inactive; Activity (Mus musculus [21]): inactive; ED50 (Mus musculus [22]): 79 µmol/kg; Ratio ED50 (Mus musculus [23]): 12.8
